From ChEMBL document CHEMBL1142379, “Substituted 2-oxo-azepane derivatives are potent, orally active gamma-secretase inhibitors” (Bioorg Med Chem Lett, 2008)
pIC50: −log10 of the molar value. Active and inactive are the calls of the source. The rule behind the calls is not given here.

Experiments:
[1] = Clearance in mouse microsomes assessed per mg of protein; format: ADME, Liver, Microsome
Summary of the method: (§1)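 Intrinsic clearance in human and mouse liver microsomes, expressed as µl/min/mg protein.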

Gamma-secretase = experiment: Inhibition of human gamma secretase in HEK293 cells assessed as reduction of amyloid beta level by ELISA; format: cell-based
[2] = Clearance in human microsomes assessed per mg of protein; format: ADME, Microsome; summary of the method: as §1
LLC-PK1 [3] = experiment: Ratio of permeability from basolateral to apical over apical to basolateral side of the pig LLC-PK1 cell transfected with human MDR1 at 1 uM; format: ADME, cell-based, Sus scrofa; settings: llc-pk1, 1 µM
Summary of the method: (§2)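 Bidirectional transport across LLC-PK1 monolayers exogenously expressing human MDR1 (P-gp), compound at 1 μM; apical-to-basolateral and reverse permeabilities measured, export ratio derived; run with and without elacridar (5 μM) as transport inhibitor. Passive permeability estimated from experiments with active transport inhibited.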

[4] = Drug level in PS2APP transgenic mouse brain at 20 mg/kg, po after 2 hrs; format: ADME, organism-based; set-up: dose 20 mg/kg, route oral; settings: read-out: Drug uptake
Summary of the method: (§3)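 Single 20 mg/kg oral dose in mice; plasma and brain concentrations taken at 2 h, brain/plasma ratio calculated; N = 3.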

[5] = Ratio of drug level in brain to plasma in PS2APP transgenic mouse at 20 mg/kg, po after 2 hrs; format: ADME, organism-based; set-up: dose 20 mg/kg, route oral; settings: read-out: BPR; summary of the method: as §3
Mus musculus [6] = experiment: Inhibition of human gamma secretase expressed in PS2APP transgenic mouse at 20 mg/kg, po after 3 days; format: functional, organism-based; set-up: dose 20 mg/kg
Summary of the method: (§4)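 PS2APP transgenic mice (human APP driven by neuron-specific Thy1 promoter) dosed 3 × 20 mg/kg po or ip; γ-secretase inhibition read as accumulation of CTFβ in total brain by Western blot, chemiluminescent band quantified and normalized to an endogenous control protein; reference inhibitor LY411575.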

LLC-PK1 [7] = experiment: Ratio of permeability from basolateral to apical over apical to basolateral side of the pig LLC-PK1 cell transfected with human MDR1 at 1 uM in presence of elacridar; format: ADME, cell-based, Sus scrofa; settings: llc-pk1, 1 µM; summary of the method: as §2
MDR1 = experiment: Permeability from apical to basolateral side of pig LLC-PK1 cell transfected with human MDR1; format: ADME, cell-based, Sus scrofa; settings: read-out: permeability; summary of the method: as §2
[8] = Distribution coefficient, log D of the compound; format: physicochemical; settings: octanol/water
[9] = Solubility of the compound; format: physicochemical
Mus musculus [10] = experiment: Inhibition of human gamma secretase expressed in PS2APP transgenic mouse at 20 mg/kg, ip after 3 days; format: functional, organism-based; set-up: dose 20 mg/kg; summary of the method: as §4

Row | microsomal CLint [1] [µL/min/mg] | pIC50 (Gamma-secretase) | microsomal CLint [2] [µL/min/mg] | Compound | other results
1 | 191 | 8.22 | 45 | CC1(C)CCNC(=O)C(N(Cc2ccc(C(=O)NC3CC3)cc2)S(=O)(=O)c2ccc(Cl)cc2)C1 (centres undefined) | –
2 | 5.4 | – | – | O=C(NC1CC1)c1ccc(CN([C@@H]2CCC(F)(F)CNC2=O)S(=O)(=O)c2ccc(Cl)cc2)cc1 | –
3 | – | 7.10 | – | NC(=O)c1ccc(CN([C@@H]2CCCCNC2=O)S(=O)(=O)c2ccc(Cl)cc2)cc1 | –
4 | 72 | 7.52 | 9 | COc1ccc(CN([C@@H]2CC(F)(F)CCNC2=O)S(=O)(=O)c2ccc(Cl)cc2)cn1 | Ratio (LLC-PK1 [3]): 2.2; concentration at 2 h [4]: 60 ng/g; Kp at 2 h [5]: 0.06; Activity (Mus musculus [6]): Active; Ratio (LLC-PK1 [7]): 1; Papp A→B (MDR1): 28 ×10⁻⁶ cm/s
5 | 39 | 7.70 | 19 | O=C(NC1CC1)c1ccc(CN(C2CC(C(F)(F)F)CCNC2=O)S(=O)(=O)c2ccc(Cl)cc2)cc1 (racemic) | –
6 | – | 6.41 | – | CC1(C)CCCNC(=O)C1N(Cc1ccc(C(=O)NC2CC2)cc1)S(=O)(=O)c1ccc(Cl)cc1 (centres undefined) | –
7 | – | 5.59 | – | CC(C)C[C@H](C(=O)NO)N(Cc1ccc2c(c1)OCO2)S(=O)(=O)c1ccc(Cl)cc1 | –
8 | – | 5.70 | – | CN(C)C(=O)c1ccc(CN(C2CCCCNC2=O)S(=O)(=O)c2ccc(Cl)cc2)cc1 (centres undefined) | –
9 | 282 | 8.10 | 34 | CC(C)C[C@H](C(N)=O)N(Cc1ccc2c(c1)OCO2)S(=O)(=O)c1ccc(Cl)cc1 | logD [8]: > 3; solubility [9]: < 1 µg/mL
10 | 105 | 7.70 | 13 | COc1ccc(CN([C@@H]2CC(F)(F)CCNC2=O)S(=O)(=O)c2ccc(Cl)cc2)c(F)c1 | –
11 | – | 5.05 | – | O=C1NCCCCCC1N(Cc1ccc2c(c1)OCO2)S(=O)(=O)c1ccc(Cl)cc1 (centres undefined) | –
12 | – | < 4.70 | – | CC1(C)CCCC(N(Cc2ccc(C(=O)NC3CC3)cc2)S(=O)(=O)c2ccc(Cl)cc2)C(=O)N1 (centres undefined) | –
13 | – | 6.82 | – | COc1ccc(CN(C2CCCCNC2=O)S(=O)(=O)c2ccc(Cl)cc2)c(F)c1 (centres undefined) | –
14 | – | 5.46 | – | CC1(C)CCC(N(Cc2ccc(C(=O)NC3CC3)cc2)S(=O)(=O)c2ccc(Cl)cc2)C(=O)NC1 (centres undefined) | –
15 | – | < 4.70 | – | O=C1NCCC1N(Cc1ccc2c(c1)OCO2)S(=O)(=O)c1ccc(Cl)cc1 (centres undefined) | –
16 | – | 6.77 | – | O=C(NC1CC1)c1ccc(CN(C2CCCCNC2=O)S(=O)(=O)c2ccc(Cl)cc2)cc1 (centres undefined) | –
17 | 121 | – | 19 | COc1ccc(CN([C@@H]2CC(F)(F)CCNC2=O)S(=O)(=O)c2ccc(Cl)cc2)c(F)c1F | Kp at 2 h [5]: < 0.1
18 | – | 4.85 | – | O=C1NCCCC1N(Cc1ccc2c(c1)OCO2)S(=O)(=O)c1ccc(Cl)cc1 (centres undefined) | –
19 | – | 6.85 | – | O=C(O)CCc1ccc(CN([C@@H]2CCCCNC2=O)S(=O)(=O)c2ccc(Cl)cc2)cc1 | –
20 | 655 | 7.82 | 36 | CC1(C)CCNC(=O)[C@H](N(Cc2ccc(C(=O)NC3CC3)cc2)S(=O)(=O)c2ccc(Cl)cc2)C1 | –
21 | 203 | 7.40 | 51 | CC(C)C1CCNC(=O)C(N(Cc2ccc(C(=O)NC3CC3)cc2)S(=O)(=O)c2ccc(Cl)cc2)C1 (racemic) | –
22 | 110 | 6.92 | 93 | CC(C)(C)C1CCNC(=O)C(N(Cc2ccc(C(=O)NC3CC3)cc2)S(=O)(=O)c2ccc(Cl)cc2)C1 (racemic) | –
23 | – | 6.05 | – | COc1ccc(CN(C2CCCCNC2=O)S(=O)(=O)c2ccc(Cl)cc2)cn1 (centres undefined) | –

Row | Compound | microsomal CLint [1] [µL/min/mg] | pIC50 (Gamma-secretase) | microsomal CLint [2] [µL/min/mg] | other results
24 | O=C(NC1CC1)c1ccc(CN([C@@H]2CC(F)(F)CCNC2=O)S(=O)(=O)c2ccc(Cl)cc2)cc1 | 2.2 | 8.40 | 1.9 | Activity (Mus musculus [6]): inactive; Activity (Mus musculus [10]): inactive
